Test results as given in ChEMBL document CHEMBL1687778, “Genetic determinants involved in the susceptibility of Pseudomonas aeruginosa to beta-lactam antibiotics” (2010).
≈ marks a conversion by molar mass, not a printed value.

Legend:
Format in all cases: functional
Pseudomonas aeruginosa [1] = assay: Antimicrobial activity against Pseudomonas aeruginosa PA14 PA5288 harboring glnK mutant gene by Etest method
Procedure, shortened: (§1)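 Etest MIC. Overnight LB cultures at 37°C were diluted in sterile 0.85% NaCl to about 1 × 10^7 CFU/ml. 100 µl was spread on Mueller-Hinton agar, one strip was placed per plate, and plates were incubated at 37°C for 18 h. Equal cell numbers were seeded per plate, and results were verified in triplicate. PA14 wild type was included in each set as a susceptibility control.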

Pseudomonas aeruginosa [2] = assay: Antimicrobial activity against Pseudomonas aeruginosa PA14 PA0503 harboring mutation in Putative biotin synthesis protein BioC by Etest method
Procedure, shortened: (§2)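 Overnight LB cultures (37°C) diluted in sterile 0.85% NaCl to about 1 × 10^7 CFU/ml. 100 µl spread on Mueller-Hinton agar, one Etest strip per plate, 18 h at 37°C. Ceftazidime, imipenem and meropenem tested. Wild-type PA14 plate included in each set. Each mutant verified in triplicate.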

Pseudomonas aeruginosa [3] = assay: Antimicrobial activity against Pseudomonas aeruginosa PA14 PA0667 harboring mutation in putative metallopeptidase by Etest method; procedure, shortened: as §2
Pseudomonas aeruginosa [4] = assay: Antimicrobial activity against Pseudomonas aeruginosa PA14 PA5366 harboring pstB mutant gene by Etest method; procedure, shortened: as §1
Pseudomonas aeruginosa [5] = assay: Antimicrobial activity against Pseudomonas aeruginosa PA14 PA14_07490/07510 harboring mutation in intergenic region by Etest method; procedure, shortened: as §2
Pseudomonas aeruginosa [6] = assay: Antimicrobial activity against Pseudomonas aeruginosa PA14 PA3247 harboring mutation in putative aspartyl aminopeptidase by Etest method; procedure, shortened: as §2
Pseudomonas aeruginosa [7] = assay: Antimicrobial activity against wild type Pseudomonas aeruginosa PA14 by Etest method; procedure, shortened: as §1
Pseudomonas aeruginosa [8] = assay: Antimicrobial activity against Pseudomonas aeruginosa PA14 PA4069 harboring mutation in putative dTDP-4-rhamnose reductase-related protein by Etest method; procedure, shortened: as §1
Pseudomonas aeruginosa [9] = assay: Antimicrobial activity against Pseudomonas aeruginosa PA14 PA4527 harboring pilC mutant gene by Etest method; procedure, shortened: as §1
Pseudomonas aeruginosa [10] = assay: Antimicrobial activity against Pseudomonas aeruginosa PA14 PA2023 harboring galU mutant gene by Etest method; procedure, shortened: as §2
Pseudomonas aeruginosa [11] = assay: Antimicrobial activity against Pseudomonas aeruginosa PA14 PA14_23420 harboring mutation in putative zinc-binding dehydrogenase by Etest method; procedure, shortened: as §2
Pseudomonas aeruginosa [12] = assay: Antimicrobial activity against Pseudomonas aeruginosa PA14 PA5000 harboring wapR mutant gene by Etest method; procedure, shortened: as §1
Pseudomonas aeruginosa [13] = assay: Antimicrobial activity against Pseudomonas aeruginosa PA14 PA4088 harboring mutation in putative aminotransferase by Etest method; procedure, shortened: as §1
Pseudomonas aeruginosa [14] = assay: Antimicrobial activity against Pseudomonas aeruginosa PA14 PA4005 harboring mutation in conserved hypothetical protein by Etest method; procedure, shortened: as §1
Pseudomonas aeruginosa [15] = assay: Antimicrobial activity against Pseudomonas aeruginosa PA14 PA0479 harboring mutation in putative transcriptional regulator, LysR family by Etest method; procedure, shortened: as §2
Pseudomonas aeruginosa [16] = assay: Antimicrobial activity against Pseudomonas aeruginosa PA14 PA3978 harboring mutation in hypothetical protein by Etest method; procedure, shortened: as §1
Pseudomonas aeruginosa [17] = assay: Antimicrobial activity against Pseudomonas aeruginosa PA14 PA5174 harboring mutation in putative beta-ketoacyl synthase by Etest method; procedure, shortened: as §1
Pseudomonas aeruginosa [18] = assay: Antimicrobial activity against Pseudomonas aeruginosa PA14 PA5005 harboring mutation in putative carbamoyltransferase by Etest method; procedure, shortened: as §1
Pseudomonas aeruginosa [19] = assay: Antimicrobial activity against Pseudomonas aeruginosa PA14 PA2621 harboring clpS mutant gene by Etest method; procedure, shortened: as §2
Pseudomonas aeruginosa [20] = assay: Antimicrobial activity against Pseudomonas aeruginosa PA14 PA4946 harboring mutL mutant gene by Etest method; procedure, shortened: as §1
Pseudomonas aeruginosa [21] = assay: Antimicrobial activity against Pseudomonas aeruginosa PA14 PA3818 harboring suhB mutant gene by Etest method; procedure, shortened: as §1
Pseudomonas aeruginosa [22] = assay: Antimicrobial activity against Pseudomonas aeruginosa PA14 PA4007 harboring proA mutant gene by Etest method; procedure, shortened: as §1
Pseudomonas aeruginosa [23] = assay: Antimicrobial activity against Pseudomonas aeruginosa PA14 PA3800 harboring mutation in conserved hypothetical protein by Etest method; procedure, shortened: as §1
Pseudomonas aeruginosa [24] = assay: Antimicrobial activity against Pseudomonas aeruginosa PA14 PA1553 harboring mutation in putative cytochrome c oxidase, cbb3 type, subunit II by Etest method; procedure, shortened: as §2
Pseudomonas aeruginosa [25] = assay: Antimicrobial activity against Pseudomonas aeruginosa PA14 PA2128 harboring cupA1 mutant gene by Etest method; procedure, shortened: as §2
Pseudomonas aeruginosa [26] = assay: Antimicrobial activity against Pseudomonas aeruginosa PA14 PA0766 harboring mucD mutant gene by Etest method; procedure, shortened: as §2
Pseudomonas aeruginosa [27] = assay: Antimicrobial activity against Pseudomonas aeruginosa PA14 PA3721 harboring nalC mutant gene by Etest method; procedure, shortened: as §1
Pseudomonas aeruginosa [28] = assay: Antimicrobial activity against Pseudomonas aeruginosa PA14 PA0908 harboring mutation in hypothetical protein by Etest method; procedure, shortened: as §2
Pseudomonas aeruginosa [29] = assay: Antimicrobial activity against Pseudomonas aeruginosa PA14 PA4459 harboring mutation in Conserved hypothetical protein by Etest method; procedure, shortened: as §1
Pseudomonas aeruginosa [30] = assay: Antimicrobial activity against Pseudomonas aeruginosa PA14 PA0427 harboring oprM mutant gene by Etest method; procedure, shortened: as §2
Pseudomonas aeruginosa [31] = assay: Antimicrobial activity against Pseudomonas aeruginosa PA14 PA2487 harboring mutation in hypothetical protein by Etest method; procedure, shortened: as §2
Pseudomonas aeruginosa [32] = assay: Antimicrobial activity against Pseudomonas aeruginosa PA14 PA0764 harboring mucB mutant gene by Etest method; procedure, shortened: as §2
Pseudomonas aeruginosa [33] = assay: Antimicrobial activity against Pseudomonas aeruginosa PA14 PA0420 harboring bioA mutant gene by Etest method; procedure, shortened: as §2
Pseudomonas aeruginosa [34] = assay: Antimicrobial activity against Pseudomonas aeruginosa PA14 PA0807 harboring ampDh3 mutant gene by Etest method; procedure, shortened: as §2
Pseudomonas aeruginosa [35] = assay: Antimicrobial activity against Pseudomonas aeruginosa PA14 PA4753 harboring mutation in putative RNA-binding protein by Etest method; procedure, shortened: as §1
Pseudomonas aeruginosa [36] = assay: Antimicrobial activity against Pseudomonas aeruginosa PA14 PA14_15600 harboring mutation in conserved hypothetical protein by Etest method; procedure, shortened: as §2
Pseudomonas aeruginosa [37] = assay: Antimicrobial activity against Pseudomonas aeruginosa PA14 PA5130 harboring mutation in putative rhodanese-like domain protein by Etest method; procedure, shortened: as §1
Pseudomonas aeruginosa [38] = assay: Antimicrobial activity against Pseudomonas aeruginosa PA14 PA4269 harboring rpoC mutant gene by Etest method; procedure, shortened: as §1
Pseudomonas aeruginosa [39] = assay: Antimicrobial activity against Pseudomonas aeruginosa PA14 PA3145 harboring wbpL mutant gene by Etest method; procedure, shortened: as §2
Pseudomonas aeruginosa [40] = assay: Antimicrobial activity against Pseudomonas aeruginosa PA14 PA2963 harboring mutation in putative aminodeoxychorismate lyase by Etest method; procedure, shortened: as §2
Pseudomonas aeruginosa [41] = assay: Antimicrobial activity against Pseudomonas aeruginosa PA14 PA5003 harboring mutation in conserved hypothetical protein by Etest method; procedure, shortened: as §1
Pseudomonas aeruginosa [42] = assay: Antimicrobial activity against Pseudomonas aeruginosa PA14 PA2970 harboring rpmF mutant gene by Etest method; procedure, shortened: as §2
Pseudomonas aeruginosa [43] = assay: Antimicrobial activity against Pseudomonas aeruginosa PA14 PA5192 harboring pckA mutant gene by Etest method; procedure, shortened: as §1
Pseudomonas aeruginosa [44] = assay: Antimicrobial activity against Pseudomonas aeruginosa PA14 PA5002 harboring mutation in hypothetical protein by Etest method; procedure, shortened: as §1
Pseudomonas aeruginosa [45] = assay: Antimicrobial activity against Pseudomonas aeruginosa PA14 PA0401 harboring mutation in Noncatalytic dihydroorotase-like protein by Etest method; procedure, shortened: as §2
Pseudomonas aeruginosa [46] = assay: Antimicrobial activity against Pseudomonas aeruginosa PA14 PA4402 harboring argJ mutant gene by Etest method; procedure, shortened: as §1
Pseudomonas aeruginosa [47] = assay: Antimicrobial activity against Pseudomonas aeruginosa PA14 PA1483 harboring cycH mutant gene by Etest method; procedure, shortened: as §2
Pseudomonas aeruginosa [48] = assay: Antimicrobial activity against Pseudomonas aeruginosa PA14 PA1011 harboring mutation in putative lipoprotein by Etest method; procedure, shortened: as §2

For `CC(C)(O/N=C(\C(=O)N[C@@H]1C(=O)N2C(C(=O)[O-])=C(C[n+]3ccccc3)CS[C@H]12)c1csc(N)n1)C(=O)O` [CEFTAZIDIME], the MIC (Pseudomonas aeruginosa [1]) was 0.5 µg/mL (≈ 0.915 µM), the MIC (Pseudomonas aeruginosa [2]) was 0.5 µg/mL (≈ 0.915 µM) and the MIC (Pseudomonas aeruginosa [3]) was 2 µg/mL (≈ 3.66 µM). It also gave an MIC (Pseudomonas aeruginosa [4]) of 0.75 µg/mL (≈ 1.37 µM), an MIC (Pseudomonas aeruginosa [5]) of 0.5 µg/mL (≈ 0.915 µM) and an MIC (Pseudomonas aeruginosa [6]) of 2 µg/mL (≈ 3.66 µM). It also gave an MIC (Pseudomonas aeruginosa [7]) of 0.75 µg/mL (≈ 1.37 µM), an MIC (Pseudomonas aeruginosa [8]) of 0.75 µg/mL (≈ 1.37 µM) and an MIC (Pseudomonas aeruginosa [9]) of 2 µg/mL (≈ 3.66 µM). The MIC (Pseudomonas aeruginosa [10]) was 3 µg/mL (≈ 5.49 µM), the MIC (Pseudomonas aeruginosa [11]) was 2 µg/mL (≈ 3.66 µM) and the MIC (Pseudomonas aeruginosa [12]) was 4 µg/mL (≈ 7.32 µM). The MIC (Pseudomonas aeruginosa [13]) was 0.25 µg/mL (≈ 0.457 µM), the MIC (Pseudomonas aeruginosa [14]) was 0.75 µg/mL (≈ 1.37 µM) and the MIC (Pseudomonas aeruginosa [15]) was 2 µg/mL (≈ 3.66 µM). The MIC (Pseudomonas aeruginosa [16]) was 0.75 µg/mL (≈ 1.37 µM), the MIC (Pseudomonas aeruginosa [17]) was 1 µg/mL (≈ 1.83 µM) and the MIC (Pseudomonas aeruginosa [18]) was 3 µg/mL (≈ 5.49 µM). It also gave an MIC (Pseudomonas aeruginosa [19]) of 4 µg/mL (≈ 7.32 µM), an MIC (Pseudomonas aeruginosa [20]) of 1.5 µg/mL (≈ 2.74 µM) and an MIC (Pseudomonas aeruginosa [21]) of 0.5 µg/mL (≈ 0.915 µM). It also gave an MIC (Pseudomonas aeruginosa [22]) of 0.75 µg/mL (≈ 1.37 µM), an MIC (Pseudomonas aeruginosa [23]) of 0.25 µg/mL (≈ 0.457 µM) and an MIC (Pseudomonas aeruginosa [24]) of 0.75 µg/mL (≈ 1.37 µM). The MIC (Pseudomonas aeruginosa [25]) was 0.5 µg/mL (≈ 0.915 µM), the MIC (Pseudomonas aeruginosa [26]) was 0.38 µg/mL (≈ 0.695 µM) and the MIC (Pseudomonas aeruginosa [27]) was 1.5 µg/mL (≈ 2.74 µM). The MIC (Pseudomonas aeruginosa [28]) was 2 µg/mL (≈ 3.66 µM), the MIC (Pseudomonas aeruginosa [29]) was 1.5 µg/mL (≈ 2.74 µM) and the MIC (Pseudomonas aeruginosa [30]) was 0.38 µg/mL (≈ 0.695 µM). The MIC (Pseudomonas aeruginosa [31]) was 2 µg/mL (≈ 3.66 µM), the MIC (Pseudomonas aeruginosa [32]) was 0.75 µg/mL (≈ 1.37 µM) and the MIC (Pseudomonas aeruginosa [33]) was 0.5 µg/mL (≈ 0.915 µM). For the same molecule, the MIC (Pseudomonas aeruginosa [34]) was 0.75 µg/mL (≈ 1.37 µM), the MIC (Pseudomonas aeruginosa [35]) was 0.25 µg/mL (≈ 0.457 µM) and the MIC (Pseudomonas aeruginosa [36]) was 1.5 µg/mL (≈ 2.74 µM). It also gave an MIC (Pseudomonas aeruginosa [37]) of 0.75 µg/mL (≈ 1.37 µM), an MIC (Pseudomonas aeruginosa [38]) of 0.5 µg/mL (≈ 0.915 µM) and an MIC (Pseudomonas aeruginosa [39]) of 2 µg/mL (≈ 3.66 µM). It also gave an MIC (Pseudomonas aeruginosa [40]) of 0.75 µg/mL (≈ 1.37 µM), an MIC (Pseudomonas aeruginosa [41]) of 3 µg/mL (≈ 5.49 µM) and an MIC (Pseudomonas aeruginosa [42]) of 0.5 µg/mL (≈ 0.915 µM). For the same molecule, the MIC (Pseudomonas aeruginosa [43]) was 0.5 µg/mL (≈ 0.915 µM), the MIC (Pseudomonas aeruginosa [44]) was 1.5 µg/mL (≈ 2.74 µM) and the MIC (Pseudomonas aeruginosa [45]) was 0.38 µg/mL (≈ 0.695 µM). It also gave an MIC (Pseudomonas aeruginosa [46]) of 3 µg/mL (≈ 5.49 µM), an MIC (Pseudomonas aeruginosa [47]) of 0.5 µg/mL (≈ 0.915 µM) and an MIC (Pseudomonas aeruginosa [48]) of 0.5 µg/mL (≈ 0.915 µM).
